Assay results of several laboratories.
Compare with care: the assays were run in different laboratories.
Target: Serine/threonine-protein kinase 32B (STK32B, Homo sapiens, UniProt Q9NY57)

| Compound | assay | setting | remaining binding [%] |
| --- | --- | --- | --- |
| O=C(NCC1CCOCC1)c1n[nH]cc1NC(=O)c1c(F)cccc1F | binding, competition with immobilised ligand | 1 µM | 77 |
| CNC(=O)c1ccc(Nc2ncc(C(F)(F)F)c(NCc3nccnc3N(C)S(C)(=O)=O)n2)cc1 | cell-free assay, competition with immobilised ligand | 0.1 µM | 97 |
| O=C(NCCCN1CCOCC1)c1ccc(Nc2ncc(Cl)c(-c3ccc(Cl)s3)n2)cc1 | binding, competition with immobilised ligand | 1 µM | 100 |
| CC1=C(C#N)[C@@H](c2ccc3[nH]nc(C)c3c2)C(C#N)=C(c2ccc(Cl)cc2)N1 | cell-free assay, competition with immobilised ligand | 1 µM | 100 |
| c1cncc(-c2cccc(Nc3nccc(NC4CCCCC4)n3)c2)c1 | binding, competition with immobilised ligand | 10 µM | 100 |
| C[C@@H](c1cccc(C#N)c1)n1cc(Cl)cc(C(N)=O)c1=N | cell-free assay, competition with immobilised ligand | 1 µM | 100 |
| C[C@@H]1CCN(c2nccc(-c3cnn4ncccc34)n2)C1 | binding | 1 µM | 89 |
| COc1ncc2cc3ccccc3nc2c1C#N | cell-free assay, competition with immobilised ligand | 5 µM | 84 |
| C[C@@H](c1ccc(-n2cnc3c(N)ncnc32)cc1)N1CCc2nn(C)c(Cc3ccccc3)c2C1=O | binding, competition with immobilised ligand | 0.1 µM | 99 |
| N[C@@H]1CCN(c2nccc(-c3cnn4ncccc34)n2)C1 | binding | 1 µM | 96 |
| CCC(=O)N[C@H]1CC[C@@H](C(=O)N(C)c2ccc(-c3nc4ccccc4o3)cc2)C1 | cell-free assay, competition with immobilised ligand | 1 µM | 98 |
| O=C(c1ccc(Nc2nccc(-c3cc4ccccc4s3)n2)cc1)N1CCC(N2CCCC2)CC1 | binding, competition with immobilised ligand | 1 µM | 100 |
| Cc1cnn2ncc(-c3ccnc(N(C)C)n3)c2c1 | binding | 1 µM | 100 |
| CNC(=O)[C@@H]1CC[C@@H](n2c(-c3ccc4cnccc4c3)nc3ccc(C(=O)NCc4cccc(C(N)=O)c4)cc32)C1 | binding, competition with immobilised ligand | 1 µM | 100 |
| CCN1CCN(Cc2ccc(C(=O)Nc3ccc(C)c(Oc4ccc5c(c4)CC(=O)N5)c3)cc2C(F)(F)F)CC1 | binding, competition with immobilised ligand | 1 µM | 92 |
| CN(C)c1nccc(-c2cnn3ncccc23)n1 | binding | 1 µM | 100 |
| O=C(c1ccc(Nc2ncc(Cl)c(-c3ccc(Cl)s3)n2)cc1)N1CCC(N2CCCC2)CC1 | binding, competition with immobilised ligand | 1 µM | 100 |
| F[C@@H]1CCN(c2nccc(-c3cnn4ncccc34)n2)C1 | binding | 1 µM | 100 |
| CS(=O)(=O)N1CCCC(NC(=O)[C@H](CCC2CCCCC2)NC(=O)c2ccc(CNC(=O)c3cnc4ccccn34)cc2)C1 (stereo partly drawn) | cell-free assay, competition with immobilised ligand | 0.1 µM | 93 |
| CN(C)c1ncc(F)c(-c2cnn3ncccc23)n1 | binding | 1 µM | 100 |
| O=C(Nc1cnc(Oc2ccc(F)cc2)nc1)N1CCc2ncccc2[C@@H]1c1ccc(F)cc1 | cell-free assay, competition with immobilised ligand | 1 µM | 87 |
